# The source made the active and inactive calls.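 The calls were made as follows, unless noted: active = viability at or below 30% in both replicate assays; inconclusive = viability at or below 30% in just one of the two assays; inactive = the rest.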
# Legend:
# [1] = HUVEC growth inhibition – cell-based, human, primary screen (AID 575); conditions: HUVEC proliferation, CellTiter-Glo luminescence, 72 h; at 10 µM; stronger effect = lower value;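 also: 100% = median of untreated cell wells with 0.1% DMSO on each plate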
# Summary of the method: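 Material: primary human umbilical vein endothelial cells / Schedule: 72 h exposure, 37 °C, 5% CO2, 30 min RT equilibration / Signal: ATP-based CellTiter-Glo luminescent read / Read-out basis: percent of median DMSO-control luminescence / Control set: 32 DMSO-only cell-control wells (high), 32 MePR drug-control wells (low) per plate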
# [2] = growth inhibitors of H69AR lung tumor, primary screen, human, duplicate replicates (AID 580;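 active = viability at or under a set limit in both replicates, limit being median viability minus 3 SD, cut at about 48% in these data, passing the limit was not always enough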;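 also: 100% = mean luminescence of untreated wells and 0% = no signal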); conditions: H69AR lung tumor cells viability, ATP luminescence, 72 h; at 10 µM; stronger effect = lower value
# [3] = reversal of MRP1-mediated doxorubicin resistance, pilot screen, H69AR cells, doxorubicin co-treatment (AID 601;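 active = viability loss from added drug above about 55%, and viability with drug at most 40%, in both replicates, limit read from the data, passing the limit was not always enough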); conditions: CellTiter-Glo, 72 h, at 10 µM; for differential viability (reversal): stronger effect = higher value
# [4] = 384-well plate pilot, post-Golgi transport modulator project, inhibition of yeast transport mutant growth (AID 636; in the data active = inhibition above about 31%); conditions: absorbance 615 nm, about 18 h, stronger effect = higher value
# [5] = growth suppression of yeast trafficking mutant, preliminary HTS, modulators of trafficking downstream of Golgi apparatus project, 1536-format plate, OD 615 nm (AID 637; in the data active = inhibition above about 30%); conditions: yeast transport mutant growth, absorbance 615 nm, 18 h; stronger effect = higher value
# [6] = H69AR cells + 2 uM doxorubicin, measured here: viability with 2 uM doxorubicin, stronger effect = lower value
# [7] = H69AR cells, compound alone cytotoxicity
SMILES,viability [1],viability [2],differential viability (reversal) ([3]; H69AR cells + 2 uM doxorubicin),"viability [3, 6]","viability [3, 7]",inhibition [4],inhibition [5]
COc1cc(S(=O)(=O)N(C)C)ccc1F,95.4% (inactive),91.7% (inactive),9.55% (inactive),82.1%,91.7%,-6.67% (inactive),3.65% (inactive)
COc1ccc(S(=O)(=O)NC(C)C(=O)Nc2cccc(C(C)=O)c2)cc1 (stereo not given),114% (inactive),98.1% (inactive),9.17% (inactive),88.9%,98.1%,-4.8% (inactive),0.16% (inactive)
CC1CCCC(NC(=O)CN2CCN(Cc3ccc(Cl)cc3)C2=O)C1C (stereo not given),108% (inactive),103% (inactive),16.2% (inactive),86.4%,103%,-1.43% (inactive),4.92% (inactive)
Cc1ccc2nc(NC(=O)CN(C)S(=O)(=O)c3cccc4nsnc34)sc2c1,18.1% (active),9.1% (active),-15.1% (inactive),24.2%,9.1%,-4.27% (inactive),-4.29% (inactive)
CCCSc1nc(N)c(C#N)c(-c2ccc(C)cc2)c1C#N,79.6% (inactive),70.3% (inactive),-10.1% (inactive),80.4%,70.3%,-2.67% (inactive),4.76% (inactive)
COc1ccc(OC)c(Nc2ncnc3c2cnn3-c2ccccc2)c1,99.3% (inactive),90.5% (inactive),1.97% (inactive),88.5%,90.5%,-4.67% (inactive),-5.87% (inactive)
CCn1nccc1C(=O)Nc1nccs1,104% (inactive),93.7% (inactive),10% (inactive),83.7%,93.7%,-4.34% (inactive),3.65% (inactive)
O=C(CN1C(=O)COc2ccccc21)NCCN1CCc2ccccc2C1,79.1% (inactive),92.9% (inactive),-3.52% (inactive),96.4%,92.9%,-4.68% (inactive),-1.59% (inactive)
Cc1nc(NC2=NCN(CCc3ccccc3)CN2)nc2c(C)cccc12,81.9% (inactive),78% (inactive),-15.7% (inactive),93.7%,78%,-3.82% (inactive),4.76% (inactive)
O=C(Nc1ccc(S(=O)(=O)NCCc2ccccc2)cc1)c1ccc(Br)o1,72.4% (inactive),108% (inactive),16.8% (inactive),91.5%,108%,-1.32% (inactive),-6.35% (inactive)
Cc1ccc(-n2c(-c3ccncc3)nnc2-c2cccs2)cc1,95.2% (inactive),79.9% (inactive),39.3% (inactive),40.6%,79.9%,-6.53% (inactive),9.37% (inactive)
CCN(CC)CCNC(=O)C1CCN(S(=O)(=O)N2CCCCC2)CC1,100% (inactive),94.8% (inactive),0.23% (inactive),94.6%,94.8%,-3.82% (inactive),0.32% (inactive)
CS(=O)(=O)Nc1ccc(C(=O)NCc2ccc3c(c2)OCO3)cc1,92.2% (inactive),96.2% (inactive),0.675% (inactive),95.5%,96.2%,-8.29% (inactive),-1.9% (inactive)
CN=C(C)C1=C(O)C(C(=O)OC)C(C)(C)CC1=O (stereo not given),108% (inactive),98.5% (inactive),3.21% (inactive),95.3%,98.5%,-1.43% (inactive),2.7% (inactive)
Cn1c(=O)c2ncn(CC(=O)NCCOc3ccccc3)c2n(C)c1=O,108% (inactive),91.9% (inactive),7.6% (inactive),84.2%,91.9%,0.39% (inactive),5.71% (inactive)
Cc1ccc(CSc2nc3c(c(=O)[nH]2)C(c2ccncc2)C2=C(CCCC2=O)N3)cc1 (stereo not given),72.5% (inactive),97.9% (inactive),6.75% (inactive),91.1%,97.9%,-3.03% (inactive),2.22% (inactive)
NC(=O)c1sc2nc3c(c(-c4ccco4)c2c1N)CCC3,75.7% (inactive),81.4% (inactive),-16.8% (inactive),98.2%,81.4%,-5.47% (inactive),-8.57% (inactive)
CC(C)Cn1cc(C(=O)NCC2CCCO2)c2c3ccccc3n(C)c2c1=O (stereo not given),104% (inactive),89.5% (inactive),1.72% (inactive),87.8%,89.5%,-2.08% (inactive),1.59% (inactive)
COc1ccc(N2CCN(C(=O)CN3C(=O)C4CC=CCC4C3=O)CC2)cc1 (stereo not given),99.7% (inactive),94.6% (inactive),3.03% (inactive),91.5%,94.6%,2.47% (inactive),14.8% (inactive)
CCCOc1ccc(N2C(=O)CC(SCCN)C2=O)cc1 (stereo not given),88.2% (inactive),108% (inactive),8.12% (inactive),100%,108%,-5.47% (inactive),-3.02% (inactive)

# Source: PubChem BioAssay
